Laboratory results as given in ChEMBL document CHEMBL2440054, “Largazole Arrests Cell Cycle at G1 Phase and Triggers Proteasomal Degradation of E2F1 in Lung Cancer Cells” (ACS Med Chem Lett, 2013).
Active and inactive are the calls of the source. No cut-off for these calls is given here.

Assays:
A549 [1] = experiment: Downregulation of p21 protein expression in human A549 cells at 0.1 uM after 4 hrs by Western blotting analysis in presence of protein synthesis inhibitor cycloheximide; format: functional, cell-based
A549 [2] = experiment: Downregulation of E2F1 in human A549 cell nucleus at 0.1 uM after 6 to 24 hrs by Western blotting analysis; format: functional, cell-based
Procedure, shortened: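 A549 cells exposed to 0.1 μM largazole for indicated times. Cytoplasmic and nuclear fractions separated, then Western blotted for E2F1.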

[3] = molecular target: Transcription factor E2F1 (Homo sapiens) (UniProt Q01094); experiment: Induction of E2F1 degradation in human 95-D cells at 0.1 uM after 12 to 24 hrs by Western blotting analysis; format: cell-based
Procedure, shortened: (§1)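 Each cell line (16-HBE, 95D, L78, H1975, H460) treated with 0.1 μM largazole for indicated times. Lysates Western blotted for E2F1.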

[4] = molecular target: Transcription factor E2F1 (Homo sapiens) (UniProt Q01094); experiment: Induction of E2F1 degradation in human NCI-H1975 cells at 0.1 uM after 12 to 24 hrs by Western blotting analysis; format: cell-based; procedure, shortened: as §1
A549 [5] = experiment: Downregulation of E2F1 protein expression in human A549 cells at 0.1 uM by Western blotting analysis; format: functional, cell-based; settings: TDE = time-dependent effect
Procedure, shortened: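 A549 cells treated with 0.1 μM largazole over a time course, or with a range of concentrations for 12 h. Lysates Western blotted for E2F1.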

A549 [6] = experiment: Upregulation of p21 protein expression in human A549 cells at 0.1 uM after 6 hrs by Western blotting analysis in presence of Hsp90 inhibitor 17-AAG; format: functional, cell-based
Procedure, shortened: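 A549 cells treated 6 h with 0.1 μM, with or without 1 μM 17-AAG, then lysed and Western blotted. p21 quantified by densitometry and normalized to β-actin.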

A549 [7] = experiment: Upregulation of p21 mRNA expression in human A549 cells at 0.1 uM after 12 hrs by RT-PCR analysis; format: functional, cell-based
Procedure, shortened: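 A549 cells at 0.1 μM over a time course. RNA extracted, and p21 mRNA assessed by RT-PCR with specific primers.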

A549 [8] = experiment: Effect on CDK4 protein expression in human A549 cells at 0.1 uM after 6 to 36 hrs by Western blotting analysis; format: functional, cell-based
Procedure, shortened: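 A549 cells exposed to 0.1 μM largazole over a time course, lysed, and Western blotted for cyclin D1, CDK2, CDK4, p21 and p27.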

A549 [9] = experiment: Upregulation of p27 protein expression in human A549 cells at 0.1 uM after 12 hrs by Western blotting analysis; format: functional, cell-based
Procedure, shortened: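 A549 cells exposed to 0.1 μM over a time course, then lysed and Western blotted for G1 regulators including p21 and p27.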

A549 [10] = experiment: Induction of apoptosis in human A549 cells assessed as decrease in pro-caspase-3 level at 0.1 uM after 48 hrs by Western blotting analysis; format: functional, cell-based
Procedure, shortened: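 A549 cells given largazole 0.1 μM for indicated times, lysed, and Western blotted for pro-/cleaved caspase-9, caspase-8, pro-/active caspase-3 and PARP.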

A549 [11] = experiment: Induction of apoptosis in human A549 cells assessed as increase in cleaved caspase-9 level at 0.1 uM after 48 hrs by Western blotting analysis; format: functional, cell-based
Procedure, shortened: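 A549 cells exposed to 0.1 μM for a time course, then lysed and Western blotted. Read-outs are pro- and cleaved caspase-9, pro- and active caspase-3, and cleaved PARP.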

NCI-H460 [12] = experiment: Cell cycle arrest in human NCI-H460 cells assessed as accumulation at G1 phase at 0.1 uM after 24 hrs by propidium iodide staining-based flow cytometric analysis (reference value: 58.9%); format: functional
NCI-H460 [13] = experiment: Cell cycle arrest in human NCI-H460 cells assessed as accumulation at G2 phase at 0.06 uM after 24 hrs by propidium iodide staining-based flow cytometric analysis (reference value: 9.5%); format: functional
A549 [14] = experiment: Cell cycle arrest in human A549 cells assessed as accumulation at G1 phase at 0.1 uM after 24 hrs by propidium iodide staining-based flow cytometric analysis (reference value: 48.3%); format: functional
A549 [15] = experiment: Cell cycle arrest in human A549 cells assessed as accumulation at G2 phase at 0.06 uM after 24 hrs by propidium iodide staining-based flow cytometric analysis (reference value: 3.7%); format: functional
A549 [16] = experiment: Cell cycle arrest in human A549 cells assessed as accumulation at S phase at 0.06 uM after 24 hrs by propidium iodide staining-based flow cytometric analysis (reference value: 48%); format: functional
NCI-H460 [17] = experiment: Cytotoxicity against human NCI-H460 cells assessed as inhibition of colony formation pretreated for 24 hrs followed by seeding measured after 10 days by clonogenic assay; format: functional, cell-based
Procedure, shortened: (§2)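 Soft-agar clonogenic assay. Cells pretreated 24 h with largazole or DMSO, then seeded in 0.3% soft agar upper layer over 0.6% soft agar lower layer. Colonies counted by microscope after 10 days. Mean ± SD of three independent experiments.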

A549 [18] = experiment: Cytotoxicity against human A549 cells assessed as inhibition of colony formation pretreated for 24 hrs followed by seeding measured after 10 days by clonogenic assay; format: functional, cell-based; procedure, shortened: as §2
[19] = Cytotoxicity against human H466 cells after 48 hrs by CCK-8 assay; format: functional, cell-based; settings: H466, 48 h
Procedure, shortened: (§3)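 Cells treated with a range of largazole concentrations for 48 h. Proliferation read by CCK-8 assay; IC50 derived from the concentration series.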

[20] = Cytotoxicity against human L78 cells after 48 hrs by CCK-8 assay; format: functional, cell-based; settings: L78, 48 h; procedure, shortened: as §3
[21] = Cytotoxicity against human SPCA1 cells after 48 hrs by CCK-8 assay; format: functional, cell-based; settings: SPCA1, 48 h; procedure, shortened: as §3
NCI-H460 [22] = experiment: Cytotoxicity against human NCI-H460 cells after 48 hrs by CCK-8 assay; format: functional, cell-based; settings: NCI-H460, 48 h; procedure, shortened: as §3
A549 [23] = experiment: Cytotoxicity against human A549 cells after 48 hrs by CCK-8 assay; format: functional, cell-based; settings: A549, 48 h; procedure, shortened: as §3
NCI-H1975 = experiment: Cytotoxicity against human NCI-H1975 cells after 48 hrs by CCK-8 assay; format: functional, cell-based; settings: NCI-H1975, 48 h; procedure, shortened: as §3
[24] = molecular target: Histone deacetylase 1 (Homo sapiens) (UniProt Q13547); settings: 16HBE, 0.1 uM
Chain of Histone deacetylase 1 (Homo sapiens) (Q13547 whole entry): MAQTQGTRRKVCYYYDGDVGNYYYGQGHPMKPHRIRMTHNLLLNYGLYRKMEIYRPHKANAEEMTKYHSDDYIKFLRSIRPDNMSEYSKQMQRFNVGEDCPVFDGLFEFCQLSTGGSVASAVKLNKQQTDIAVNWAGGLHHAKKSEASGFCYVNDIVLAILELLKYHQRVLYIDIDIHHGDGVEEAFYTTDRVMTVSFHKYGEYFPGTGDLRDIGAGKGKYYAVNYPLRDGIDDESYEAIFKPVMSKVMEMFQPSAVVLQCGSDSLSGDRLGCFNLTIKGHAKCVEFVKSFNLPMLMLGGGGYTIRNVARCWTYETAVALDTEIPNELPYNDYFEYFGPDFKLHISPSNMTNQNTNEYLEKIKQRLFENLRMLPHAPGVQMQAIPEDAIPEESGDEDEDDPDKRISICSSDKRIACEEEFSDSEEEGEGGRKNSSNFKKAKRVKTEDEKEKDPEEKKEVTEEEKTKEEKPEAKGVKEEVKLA

Chain of Transcription factor E2F1 (Homo sapiens) (Q01094 whole entry): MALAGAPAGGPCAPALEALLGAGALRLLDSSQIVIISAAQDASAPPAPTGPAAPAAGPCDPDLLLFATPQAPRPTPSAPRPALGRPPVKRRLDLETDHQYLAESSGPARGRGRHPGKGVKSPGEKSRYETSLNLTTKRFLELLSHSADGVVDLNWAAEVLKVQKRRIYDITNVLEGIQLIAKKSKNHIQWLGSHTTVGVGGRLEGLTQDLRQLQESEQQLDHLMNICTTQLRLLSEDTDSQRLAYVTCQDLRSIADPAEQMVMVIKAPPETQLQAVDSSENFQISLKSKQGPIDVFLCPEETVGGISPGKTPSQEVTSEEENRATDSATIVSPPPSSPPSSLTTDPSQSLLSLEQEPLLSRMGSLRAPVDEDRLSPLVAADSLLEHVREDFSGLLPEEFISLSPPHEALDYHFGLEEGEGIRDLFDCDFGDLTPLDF

SMILES: CCCCCCCC(=O)SCC/C=C/[C@@H]1CC(=O)NCc2nc(cs2)C2=N[C@@](C)(CS2)C(=O)N[C@@H](C(C)C)C(=O)O1 [LARGAZOLE]
- Activity (A549 [1]): Active
- Activity (A549 [2]): Active
- Activity [3]: Active
- Activity [4]: Active
- Activity (A549 [5]): tde
- Activity (A549 [6]): inactive
- Activity (A549 [7]): Active
- Activity (A549 [8]): inactive
- Activity (A549 [9]): Active
- Activity (A549 [10]): Active
- Activity (A549 [11]): Active
- Activity (NCI-H460 [12]): 84.1%
- Activity (NCI-H460 [13]): 10.8%
- Activity (A549 [14]): 88.2%
- Activity (A549 [15]): 3.1%
- Activity (A549 [16]): 6.5%
- inhibition (NCI-H460 [17]): Dose-dependent effect
- inhibition (A549 [18]): Dose-dependent effect
- IC50 [19]: 520 nM
- IC50 [20]: 570 nM
- IC50 [21]: 140 nM
- IC50 (NCI-H460 [22]): 120 nM
- IC50 (A549 [23]): 77 nM
- IC50 (NCI-H1975): 83 nM
- inhibition [24]: Active
